Results: ChEMBL document CHEMBL4665670 (ACS Med Chem Lett, 2019)
Activity calls are given as the source filed them. The calls are words filed in the database; no cut-off is given here.

Assays:
[1] = Clearance in Sprague-Dawley rat at 1 mg/kg, iv measured up to 24 hrs by HPLC analysis; assay type: ADME, organism-based; conditions: in vivo
[2] = target: T1, Tyrosine-protein kinase BTK (Homo sapiens, UniProt Q06187); assay: Inhibition of full length human unphosphorylated BTK using FITC-Ahx-TSELKKVVALYDYMPMNAND-NH2 as substrate incubated for 60 mins in presence of ATP at Km concentration
[3] = Intrinsic clearance in human liver microsomes; assay type: ADME, Microsome
[4] = Intrinsic clearance in rat liver microsomes; assay type: ADME, Microsome
[5] = target: T1, Tyrosine-protein kinase BTK; assay: Inhibition of BTK in human whole blood assessed as reduction in polyclonal anti-IgM antibody/human IL4-stimulated CD69 cell surface expression on B cells incubated for 16 hrs by FACS analysis; assay type: tissue-based
[6] = target: T2, Epidermal growth factor receptor (Homo sapiens, UniProt P00533); assay: Inhibition of EGF-induced EGFR phosphorylation in human A431 cells preincubated for 24 hrs followed by EGF stimulation and measured after 10 mins by HTRF based immunoassay; assay type: cell-based
[7] = target: T3, Tyrosine-protein kinase JAK3 (Homo sapiens) (UniProt P52333); assay: Inhibition of JAK3 (unknown origin)
T3 sequence (whole entry): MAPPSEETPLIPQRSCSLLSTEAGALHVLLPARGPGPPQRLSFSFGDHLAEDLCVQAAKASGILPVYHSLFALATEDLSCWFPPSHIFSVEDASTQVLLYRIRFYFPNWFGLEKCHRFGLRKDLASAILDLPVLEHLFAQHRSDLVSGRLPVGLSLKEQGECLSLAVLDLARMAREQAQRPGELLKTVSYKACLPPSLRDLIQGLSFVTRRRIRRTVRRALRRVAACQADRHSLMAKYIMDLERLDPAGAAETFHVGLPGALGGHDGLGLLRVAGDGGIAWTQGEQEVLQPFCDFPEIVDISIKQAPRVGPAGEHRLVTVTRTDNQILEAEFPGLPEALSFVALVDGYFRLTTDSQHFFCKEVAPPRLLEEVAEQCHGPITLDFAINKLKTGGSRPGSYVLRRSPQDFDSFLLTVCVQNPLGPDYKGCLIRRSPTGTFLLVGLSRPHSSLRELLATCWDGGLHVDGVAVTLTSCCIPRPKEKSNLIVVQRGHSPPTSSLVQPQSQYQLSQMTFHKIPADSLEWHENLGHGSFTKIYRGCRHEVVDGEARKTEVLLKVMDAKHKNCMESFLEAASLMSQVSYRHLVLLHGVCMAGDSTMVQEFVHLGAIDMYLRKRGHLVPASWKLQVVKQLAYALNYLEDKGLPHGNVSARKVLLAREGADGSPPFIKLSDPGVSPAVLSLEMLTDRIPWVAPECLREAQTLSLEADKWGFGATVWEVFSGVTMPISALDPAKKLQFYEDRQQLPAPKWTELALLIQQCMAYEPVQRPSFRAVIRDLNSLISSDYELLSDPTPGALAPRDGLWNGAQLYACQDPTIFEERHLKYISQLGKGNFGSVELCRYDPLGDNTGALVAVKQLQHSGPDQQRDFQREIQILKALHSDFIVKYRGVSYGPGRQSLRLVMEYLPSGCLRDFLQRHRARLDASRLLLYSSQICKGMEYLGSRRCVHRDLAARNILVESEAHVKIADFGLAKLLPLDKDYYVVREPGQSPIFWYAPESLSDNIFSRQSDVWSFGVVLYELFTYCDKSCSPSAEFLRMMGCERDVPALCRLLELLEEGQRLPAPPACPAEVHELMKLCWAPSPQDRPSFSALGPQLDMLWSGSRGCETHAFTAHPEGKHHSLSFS

[8] = Terminal plasma concentration in ovalbumin-immunized C57Bl6 mouse at 60 mg/kg, po administered 2 h prior to OVA immunization and measured after 5 hrs; assay type: ADME, organism-based; conditions: read-out: Cp(T)
How it was run: (§1)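 Terminal blood drug concentrations taken in the mouse reverse passive Arthus study (i.v. OVA plus intradermal IgG anti-OVA), after a single oral dose of 6, 20 or 60 mg/kg given 2 h before induction, sampled 5 h after dosing.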

[9] = target: T1, Tyrosine-protein kinase BTK; assay: Irreversible inhibition of human BTK kinase domain by LC/MS analysis
Mus musculus [10] = assay: […] activity in ovalbumin-immunized C57Bl6 mouse assessed as reduction in skin swelling at 60 mg/kg, po administered 2 h prior to OVA immunization and measured after 5 hrs by caliper method relative to control; assay type: functional; design: scale not given: the % may be the effect or the level left
How it was run: (§2)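 Mouse reverse passive Arthus reaction: acute FcγR-dependent hypersensitivity induced by intravenous ovalbumin antigen followed by intradermal polyclonal IgG anti-OVA antibody. Single oral dose given 2 h before induction; skin swelling measured 5 h after dosing, compared with vehicle control (SD shown).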

[11] = Oral bioavailability in Sprague-Dawley rat at 3 mg/kg measured up to 24 hrs by HPLC analysis; assay type: ADME, organism-based; conditions: in vivo
[12] = Terminal plasma concentration in ovalbumin-immunized C57Bl6 mouse at 20 mg/kg, po administered 2 h prior to OVA immunization and measured after 5 hrs; assay type: ADME, organism-based; conditions: read-out: Cp(T); how it was run: as §1
[13] = Intrinsic clearance in mouse liver microsomes; assay type: ADME, Microsome
[14] = Clearance in Sprague-Dawley rat at 3 mg/kg, po measured up to 24 hrs by HPLC analysis; assay type: ADME, organism-based; conditions: in vivo
[15] = target: T1, Tyrosine-protein kinase BTK; assay: Inhibition of BTK in vitamin D3 differentiated human THP1 cells assessed as inhibition of FCgammaR-induced IL8 production measured after 24 hrs by immunoblot analysis
Rattus norvegicus = assay: (§3) In vivo protein occupancy at BTK in Wistar Han rat spleen at 10 mg/kg, po measured after 5 hrs relative to control; assay type: functional
How it was run: (§4)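 BTK occupancy measured in spleen homogenates of female rats 5 h after a single 10 mg kg^-1 oral dose, relative to the respective vehicle control. Single-animal values, mean ± SD.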

[16] = target: Receptor tyrosine-protein kinase erbB-4 (Homo sapiens, UniProt Q15303); assay: Inhibition of ERBB4 (unknown origin)
[17] = Terminal plasma concentration in ovalbumin-immunized C57Bl6 mouse at 6 mg/kg, po administered 2 h prior to OVA immunization and measured after 5 hrs; assay type: ADME, organism-based; conditions: read-out: Cp(T); how it was run: as §1
Mus musculus [18] = assay: […] activity in ovalbumin-immunized po dosed C57Bl6 mouse assessed as reduction in skin swelling administered 2 h prior to OVA immunization and measured after 5 hrs by caliper method; assay type: functional, organism-based; conditions: dose mg/kg 6-60, time 2.0 hrs; how it was run: as §2
[19] = target: T2, Epidermal growth factor receptor; assay: Inhibition of EGFR (unknown origin)
[20] = target: Receptor tyrosine-protein kinase erbB-2 (Homo sapiens) (UniProt P04626); assay: Inhibition of ERBB2 (unknown origin)
[21] = as §3; assay type: functional; how it was run: as §4
Mus musculus [22] = assay: […] activity in ovalbumin-immunized C57Bl6 mouse assessed as reduction in skin swelling at 30 mg/kg, po administered 2 h prior to OVA immunization and measured after 5 hrs by caliper method relative to control; assay type: functional; design: scale not given: the % may be the effect or the level left; how it was run: as §2
[23] = Terminal plasma concentration in ovalbumin-immunized C57Bl6 mouse at 30 mg/kg, po administered 2 h prior to OVA immunization and measured after 5 hrs; assay type: ADME, organism-based; conditions: read-out: Cp(T)
How it was run: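 Mice received a single oral dose 2 h before induction of the reverse passive Arthus reaction, which was intravenous ovalbumin followed by intradermal polyclonal IgG anti-OVA antibody. Terminal blood compound concentration was measured 5 h after dosing and reported in nM.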

T1 sequence (Q06187 whole entry): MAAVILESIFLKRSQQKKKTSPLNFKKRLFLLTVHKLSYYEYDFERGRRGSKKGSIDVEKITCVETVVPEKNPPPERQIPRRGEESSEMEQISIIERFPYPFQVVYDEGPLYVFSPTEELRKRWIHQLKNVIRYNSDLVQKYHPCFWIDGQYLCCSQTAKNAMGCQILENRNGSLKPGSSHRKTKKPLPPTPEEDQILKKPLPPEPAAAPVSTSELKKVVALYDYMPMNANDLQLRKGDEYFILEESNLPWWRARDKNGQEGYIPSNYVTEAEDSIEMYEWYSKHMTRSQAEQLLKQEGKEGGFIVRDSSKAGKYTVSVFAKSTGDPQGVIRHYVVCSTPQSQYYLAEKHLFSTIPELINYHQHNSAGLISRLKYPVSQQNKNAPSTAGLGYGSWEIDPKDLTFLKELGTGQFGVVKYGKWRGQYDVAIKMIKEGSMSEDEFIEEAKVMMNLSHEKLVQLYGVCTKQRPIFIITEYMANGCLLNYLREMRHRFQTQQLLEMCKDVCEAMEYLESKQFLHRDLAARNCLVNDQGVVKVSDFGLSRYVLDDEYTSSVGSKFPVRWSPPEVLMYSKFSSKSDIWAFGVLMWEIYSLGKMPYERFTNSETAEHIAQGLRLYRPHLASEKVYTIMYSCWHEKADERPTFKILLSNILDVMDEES
T2 sequence (P00533 whole entry): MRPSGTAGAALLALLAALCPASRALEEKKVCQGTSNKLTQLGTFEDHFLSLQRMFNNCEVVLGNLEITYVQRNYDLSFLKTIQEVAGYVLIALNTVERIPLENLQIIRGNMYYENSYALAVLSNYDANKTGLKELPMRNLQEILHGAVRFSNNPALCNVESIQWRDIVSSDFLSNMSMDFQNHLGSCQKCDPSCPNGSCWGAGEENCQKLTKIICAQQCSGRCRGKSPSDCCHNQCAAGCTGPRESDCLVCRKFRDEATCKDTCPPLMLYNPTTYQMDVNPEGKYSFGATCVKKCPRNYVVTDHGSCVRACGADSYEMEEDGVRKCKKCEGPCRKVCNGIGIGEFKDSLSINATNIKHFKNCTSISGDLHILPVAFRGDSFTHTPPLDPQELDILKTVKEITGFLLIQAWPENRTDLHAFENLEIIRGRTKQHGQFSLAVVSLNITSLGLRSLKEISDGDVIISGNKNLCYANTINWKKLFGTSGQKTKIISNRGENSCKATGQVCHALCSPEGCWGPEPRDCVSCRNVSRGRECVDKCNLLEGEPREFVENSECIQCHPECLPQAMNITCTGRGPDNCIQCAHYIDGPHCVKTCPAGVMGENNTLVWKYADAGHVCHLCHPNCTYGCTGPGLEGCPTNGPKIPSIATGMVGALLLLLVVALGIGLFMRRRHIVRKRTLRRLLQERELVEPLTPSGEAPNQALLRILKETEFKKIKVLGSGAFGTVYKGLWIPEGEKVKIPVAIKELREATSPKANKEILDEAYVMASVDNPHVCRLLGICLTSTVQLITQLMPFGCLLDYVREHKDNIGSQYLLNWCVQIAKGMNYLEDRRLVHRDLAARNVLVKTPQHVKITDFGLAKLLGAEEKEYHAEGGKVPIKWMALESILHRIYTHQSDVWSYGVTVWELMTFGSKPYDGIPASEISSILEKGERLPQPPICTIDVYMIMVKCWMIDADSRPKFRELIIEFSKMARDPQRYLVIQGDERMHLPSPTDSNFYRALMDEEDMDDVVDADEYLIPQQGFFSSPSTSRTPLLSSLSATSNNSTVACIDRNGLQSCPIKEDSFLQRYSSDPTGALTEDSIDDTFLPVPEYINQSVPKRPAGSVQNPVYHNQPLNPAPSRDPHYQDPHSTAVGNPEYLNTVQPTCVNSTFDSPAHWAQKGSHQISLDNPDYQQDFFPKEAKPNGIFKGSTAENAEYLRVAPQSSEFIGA
Sequence of Receptor tyrosine-protein kinase erbB-4 (Q15303 whole entry): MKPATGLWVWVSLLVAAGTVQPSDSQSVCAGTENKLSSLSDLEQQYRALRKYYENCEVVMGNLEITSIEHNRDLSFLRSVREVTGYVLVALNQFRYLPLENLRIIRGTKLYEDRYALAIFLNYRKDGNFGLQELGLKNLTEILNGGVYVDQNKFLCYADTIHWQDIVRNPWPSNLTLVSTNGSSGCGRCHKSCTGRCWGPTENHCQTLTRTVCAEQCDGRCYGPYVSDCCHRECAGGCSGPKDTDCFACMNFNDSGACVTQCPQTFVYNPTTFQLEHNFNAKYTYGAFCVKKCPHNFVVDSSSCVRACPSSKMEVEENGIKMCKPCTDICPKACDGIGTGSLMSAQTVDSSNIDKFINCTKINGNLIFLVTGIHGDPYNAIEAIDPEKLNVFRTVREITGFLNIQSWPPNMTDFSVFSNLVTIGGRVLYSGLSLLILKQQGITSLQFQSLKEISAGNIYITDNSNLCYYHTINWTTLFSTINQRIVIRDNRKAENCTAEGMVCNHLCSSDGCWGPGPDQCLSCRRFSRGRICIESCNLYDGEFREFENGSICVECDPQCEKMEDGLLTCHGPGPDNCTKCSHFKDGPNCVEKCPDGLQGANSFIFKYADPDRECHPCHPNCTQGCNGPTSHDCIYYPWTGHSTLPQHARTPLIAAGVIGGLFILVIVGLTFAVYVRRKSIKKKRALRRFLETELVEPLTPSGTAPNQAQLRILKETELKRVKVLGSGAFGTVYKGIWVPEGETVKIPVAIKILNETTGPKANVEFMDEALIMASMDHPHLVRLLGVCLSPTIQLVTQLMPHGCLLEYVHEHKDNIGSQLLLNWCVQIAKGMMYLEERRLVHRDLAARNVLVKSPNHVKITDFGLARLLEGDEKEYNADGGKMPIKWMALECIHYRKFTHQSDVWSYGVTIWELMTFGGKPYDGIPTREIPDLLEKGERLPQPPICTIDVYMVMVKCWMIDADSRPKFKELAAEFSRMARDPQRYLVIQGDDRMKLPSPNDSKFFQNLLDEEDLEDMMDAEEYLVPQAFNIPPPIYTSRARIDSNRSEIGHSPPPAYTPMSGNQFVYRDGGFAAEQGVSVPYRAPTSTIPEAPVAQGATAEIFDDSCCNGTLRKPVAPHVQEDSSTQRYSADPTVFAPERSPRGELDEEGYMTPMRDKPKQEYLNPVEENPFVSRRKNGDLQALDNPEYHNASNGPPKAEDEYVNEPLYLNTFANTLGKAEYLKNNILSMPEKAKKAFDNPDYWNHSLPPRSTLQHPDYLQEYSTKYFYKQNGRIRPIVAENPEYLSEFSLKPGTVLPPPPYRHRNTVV
Sequence of Receptor tyrosine-protein kinase erbB-2 (Homo sapiens) (P04626 whole entry): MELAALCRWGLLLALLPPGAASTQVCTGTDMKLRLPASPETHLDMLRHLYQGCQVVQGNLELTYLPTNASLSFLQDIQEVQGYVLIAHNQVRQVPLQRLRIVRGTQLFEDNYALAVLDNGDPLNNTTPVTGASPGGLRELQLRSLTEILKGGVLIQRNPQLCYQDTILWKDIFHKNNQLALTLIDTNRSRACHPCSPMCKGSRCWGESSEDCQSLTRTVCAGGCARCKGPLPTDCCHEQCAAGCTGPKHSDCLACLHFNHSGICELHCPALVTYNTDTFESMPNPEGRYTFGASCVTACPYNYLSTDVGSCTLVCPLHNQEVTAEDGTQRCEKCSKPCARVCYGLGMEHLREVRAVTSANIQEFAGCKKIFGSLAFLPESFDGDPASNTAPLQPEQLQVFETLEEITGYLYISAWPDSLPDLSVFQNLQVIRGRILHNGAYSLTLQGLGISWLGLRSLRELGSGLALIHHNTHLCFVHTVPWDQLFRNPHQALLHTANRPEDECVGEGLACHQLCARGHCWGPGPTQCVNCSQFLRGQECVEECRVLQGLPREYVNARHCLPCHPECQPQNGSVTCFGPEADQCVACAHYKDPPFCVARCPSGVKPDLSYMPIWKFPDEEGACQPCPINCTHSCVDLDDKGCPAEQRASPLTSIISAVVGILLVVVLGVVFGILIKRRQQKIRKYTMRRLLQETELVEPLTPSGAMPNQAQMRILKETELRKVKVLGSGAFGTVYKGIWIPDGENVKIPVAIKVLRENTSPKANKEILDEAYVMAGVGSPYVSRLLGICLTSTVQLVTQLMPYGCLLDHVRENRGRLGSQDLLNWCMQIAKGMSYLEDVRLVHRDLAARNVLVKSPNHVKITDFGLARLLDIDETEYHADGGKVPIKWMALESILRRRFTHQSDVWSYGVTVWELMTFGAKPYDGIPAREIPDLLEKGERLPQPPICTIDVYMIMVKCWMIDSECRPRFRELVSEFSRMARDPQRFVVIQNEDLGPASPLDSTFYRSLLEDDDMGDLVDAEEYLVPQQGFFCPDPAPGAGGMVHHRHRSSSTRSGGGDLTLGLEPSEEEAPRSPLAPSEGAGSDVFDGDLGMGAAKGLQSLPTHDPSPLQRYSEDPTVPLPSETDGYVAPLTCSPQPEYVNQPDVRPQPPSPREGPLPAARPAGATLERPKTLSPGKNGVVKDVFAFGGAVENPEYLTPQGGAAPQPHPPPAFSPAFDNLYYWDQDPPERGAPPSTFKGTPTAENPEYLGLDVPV

Compound: C=CC(=O)N1CC(O)(c2c[nH]c3ncnc(-c4cc(F)cc(NC(=O)c5ccc(C6CC6)cc5)c4C)c23)C1
- clearance [1]: 183 mL/min/kg
- IC50 [2]: 1.4 nM
- Intrinsic clearance (CLint) [3]: 3 µL/min/mg
- Intrinsic clearance (CLint) [4]: 41 µL/min/mg
- IC50 [5]: 303 nM

Compound: CCC(=O)N(C)Cc1c[nH]c2ncnc(-c3cccc(NC(=O)c4ccc(C(C)(C)C)cc4)c3C)c12
- IC50 [2]: 3900 nM

Compound: C=CC(=O)N(C)Cc1c[nH]c2ncnc(-c3cc(F)cc(NC(=O)c4ccc(C5CC5)cc4)c3C)c12
- IC50 [2]: 26 nM
- Intrinsic clearance (CLint) [3]: 308 µL/min/mg
- Intrinsic clearance (CLint) [4]: > 700 µL/min/mg
- IC50 [5]: 1260 nM

Compound: C=CC(=O)N(C)Cc1c[nH]c2ncnc(-c3cccc(NC(=O)c4ccc(C(C)(C)C)cc4)c3C)c12
- IC50 [6]: > 8 µM
- inhibition [7]: inactive
- concentration at 2 h [8]: 118 nM
- inhibition [9]: Active
- Activity (Mus musculus [10]): 65%
- Intrinsic clearance (CLint) [3]: > 700 µL/min/mg
- bioavailability [11]: 2%
- Intrinsic clearance (CLint) [4]: 693 µL/min/mg
- concentration at 2 h [12]: 14 nM
- CLH [13]: 554 µL/min/mg
- CL/F [14]: > 300 mL/min/kg
- IC50 [15]: 80 nM
- Activity (Rattus norvegicus): inactive
- IC50 [16]: > 10 µM
- concentration at 2 h [17]: 4 nM
- IC50 [5]: 934 nM
- Activity (Mus musculus [18]): Dose-dependent effect
- IC50 [19]: > 10 µM
- inhibition [20]: inactive

Compound: C=CC(=O)N(C)Cc1c[nH]c2ncnc(-c3cccc(NC(=O)c4ccc(C5CC5)cc4)c3C)c12
- IC50 [2]: 190 nM
- Intrinsic clearance (CLint) [3]: 252 µL/min/mg
- Intrinsic clearance (CLint) [4]: 578 µL/min/mg
- IC50 [5]: 7470 nM

Compound: C/C=C/C(=O)N1CC=C(c2c[nH]c3ncnc(-c4cc(F)cc(NC(=O)c5ccc(C6CC6)cc5)c4C)c23)CC1
- clearance [1]: > 300 mL/min/kg
- IC50 [2]: 6 nM
- Intrinsic clearance (CLint) [3]: 459 µL/min/mg
- Intrinsic clearance (CLint) [4]: 127 µL/min/mg
- Activity [21]: 70%
- IC50 [5]: 66 nM

Compound: C=CC(=O)N1CCC(c2c[nH]c3ncnc(-c4cc(F)cc(NC(=O)c5ccc(C6CC6)cc5)c4C)c23)CC1
- IC50 [2]: 1 nM
- Intrinsic clearance (CLint) [3]: 126 µL/min/mg
- Intrinsic clearance (CLint) [4]: 578 µL/min/mg
- IC50 [5]: 19 nM

Compound: Cc1c(NC(=O)c2ccc(C3CC3)cc2)cc(F)cc1-c1ncnc2[nH]cc(C3=CCN(C(=O)/C=C/CN4CCCC4)CC3)c12
- clearance [1]: 176 mL/min/kg
- IC50 [2]: 0.6 nM
- Intrinsic clearance (CLint) [3]: > 700 µL/min/mg
- Intrinsic clearance (CLint) [4]: 628 µL/min/mg
- Activity (Rattus norvegicus): inactive
- IC50 [5]: 26 nM

Compound: C=CC(=O)N(C)C(=O)Cc1c[nH]c2ncnc(-c3cc(F)cc(NC(=O)c4ccc(C5CC5)cc4)c3C)c12
- clearance [1]: 300 mL/min/kg
- IC50 [2]: 1.2 nM
- Intrinsic clearance (CLint) [3]: 39 µL/min/mg
- Intrinsic clearance (CLint) [4]: 98 µL/min/mg
- Activity [21]: 44%
- IC50 [5]: 16 nM

Compound: C=CC(=O)N1CCCC(c2c[nH]c3ncnc(-c4cc(F)cc(NC(=O)c5ccc(C6CC6)cc5)c4C)c23)C1 (stereo not given)
- IC50 [2]: 390 nM
- Intrinsic clearance (CLint) [3]: 603 µL/min/mg
- Intrinsic clearance (CLint) [4]: > 700 µL/min/mg
- IC50 [5]: 8000 nM

Compound: C=CC(=O)N1CCC[C@@H](n2nc(-c3ccc(Oc4ccccc4)cc3)c3c(N)ncnc32)C1 [IBRUTINIB]
- Activity (Mus musculus [22]): 84%
- concentration at 2 h [23]: 187 nM
- Activity [21]: 93%

Compound: C=CC(=O)N1CCC(c2c[nH]c3ncnc(-c4cc(F)cc(NC(=O)c5ccc(C6CC6)cc5)c4C)c23)C1 (stereo not given)
- IC50 [2]: 5 nM
- Intrinsic clearance (CLint) [3]: 111 µL/min/mg
- Intrinsic clearance (CLint) [4]: 171 µL/min/mg
- IC50 [5]: 225 nM

Compound: C=CC(=O)N1CC=C(c2c[nH]c3ncnc(-c4cc(F)cc(NC(=O)c5ccc(C6CC6)cc5)c4C)c23)CC1
- clearance [1]: > 300 mL/min/kg
- Intrinsic clearance (CLint) [3]: 660 µL/min/mg
- Intrinsic clearance (CLint) [4]: 408 µL/min/mg
- Activity [21]: 96%
